ChEMBL document CHEMBL4513216, “Probing the Open Global Health Chemical Diversity Library for Multistage-Active Starting Points for Next-Generation Antimalarials” (ACS Infect Dis, 2020)

Test: Toxicity liver stage against HepG2, at 10uM
Assay type: cell-based
Parameters: test concentration 10 uM, cell line HepG2-A16-CD81EGFP
Conditions: human, HepG2-A16-CD81EGFP cells; read-out: INHIBITION
Summary of the method: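 Uninfected HepG2-A16-CD81EGFP cells, 3 × 10^3 per well, 1536-well, plated on prespotted compound at 10 μM final, parasite-free screening media added to match infected plates; puromycin 10 μM positive, DMSO 0.5% negative; run in parallel with 48 h PbLuc assay at 37 °C, 5% CO2; viability by CellTiter-Glo luminescence, normalized to controls.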

Structure (SMILES)	cytotoxicity at 10 µM
CCN(C(=O)c1cccc2c1OCO2)c1ccccc1	0.944%
CCN(CC)c1nc2ccsc2c(=O)n1CCC(=O)NCc1ccco1	9.87%
COC1CN(C(=O)NC2CCCC2)CCC(=O)N(C)c2ccccc21 (configuration not stated)	-9.35%
Cc1ccc(C(=O)N2CC[C@@]3(O)CCCC[C@H]3C2)cc1	-45.1%
Cn1nnnc1SC1CCc2ccccc2NC1=O (configuration not stated)	-3.22%
Cc1ccsc1C(O)CNC(=O)Cc1ccc(F)cc1 (configuration not stated)	3.15%
O=C(c1ccccc1F)N1CCN(c2ccc(-n3cccc3)nn2)CC1	53.2%
CCS(=O)(=O)N1CCc2nc(N3CCOCC3)nc(N(C)C)c2CC1	21.3%
CN1C(=O)CC2(CCN(S(=O)(=O)C3CC3)CC2)c2ccccc21	2.04%
CCN1CC2(CC1=O)CN(C(=O)c1ccsc1)CCN(C(=O)N(C)C)C2 (configuration not stated)	3.01%
CC/N=c1\nc(NCC)nc2n1C(O)(Nc1cc(Cl)ccc1Cl)CS2 (configuration not stated)	51.8%
O=C1CC(c2cccc(Cl)c2)c2snc(C(=O)O)c2N1 (configuration not stated)	2.91%
O=C(CCC1CCCC1)N1CCC(c2cc3ncccc3c(O)n2)CC1	-4.82%
Cc1nc(C2CCCN2C(=O)c2ccc(F)cc2)ncc1C(N)=O (configuration not stated)	-7.62%
Cc1noc(C)c1C(=O)N1CCCC(c2c(C)c(=O)nc3n2CCC3)C1 (configuration not stated)	-21.1%
CN1CCC(Cc2cncc(-c3ccccc3C(=O)O)n2)C1 (configuration not stated)	-7.19%
O=C(Cn1ccnc1)N1C[C@@H]2CC[C@H](Oc3ccc(Cl)cc3)[C@@H]2C1	-3.8%
Cc1cnccc1CN1CC[C@@](C)(O)[C@H](Oc2cccc(F)c2)C1	1.52%
CCc1nnc(Nc2cccc(C3CCN(CCO)CC3)n2)s1	-6.41%
CCCN(CCn1c(=O)oc2ccccc21)CC1CC1	1.78%
O=C(Nc1cc(Cl)ccc1N1CCCCC1)c1ccccn1	-55%

Structure (SMILES)	cytotoxicity at 10 µM
Cc1ccc(-n2cc(C)cn2)c(NC(=O)NC2(C)CCOC2)c1 (configuration not stated)	-43.2%
O[C@H]1Cc2ccccc2[C@H]1Nc1ncccc1C(F)(F)F	5.95%
COc1ccc(C2CCCN2C(=O)NCCCn2cccn2)cc1 (configuration not stated)	7.53%
Cc1cc(C)cc(C(=O)Nc2cccc(CN3CCCC3C(N)=O)c2)c1 (configuration not stated)	4.38%
OC(CN(Cc1ccccc1)Cc1ccccn1)c1cccs1 (configuration not stated)	0.174%
Cc1ccc(S(=O)(=O)Nc2ccc(-n3cccc3C(=O)O)c(C)c2)cc1	-3.94%
Cc1cnn(CC(C)NCc2nc(-c3ccccn3)no2)c1 (configuration not stated)	0.234%
c1cc(NCc2cscn2)cc(OCCN2CCCCC2)c1	-20.7%
Cn1cc(NC(=O)c2cccc(Cl)c2)c(=O)n(C)c1=O	-1.86%
CC(C)(C)n1nc(C2CC2)cc1C(=O)NC1CCN(CC(N)=O)CC1	-2.06%
CCS(=O)(=O)c1ccc2c(c1)OCCCO2	-2.3%
CC(CCNC(=O)NCCc1ccncc1)c1ccccc1 (configuration not stated)	-5.82%
CN(Cc1ccncc1)C(=O)NCc1cn(-c2ccccc2)nn1	-55.7%
CC(=O)Nc1ccc(C(=O)N(C)Cc2ccc(F)cc2F)s1	6.43%
Cc1nnc(CSCc2ccc(OCC(F)(F)F)nc2)o1	2.49%
Clc1ccc(CNc2cnn(CCN3CCOCC3)c2)cc1Cl	3.2%
CC(=O)c1ccc(-n2c(C)cn(CCS(C)(=O)=O)c2=O)cc1	11.5%
O=C(Cn1cc(-n2cccc2)cn1)NCC1CCC1	14.7%
O=C(CCN1CCCCC1c1cc2ccccc2[nH]1)N1CCOCC1 (configuration not stated)	7.82%
COCCC(=O)N1CCN(CC2CC2)c2ncccc2C1	-96.7%
CC(C)[C@@H](CO)Nc1cc(-c2cn[nH]c2)ncn1	-11.3%

Structure (SMILES)	cytotoxicity at 10 µM
CN1C[C@@H](N)C[C@H]1C(=O)N1CCC(CCCc2ccccc2)CC1	-8.29%
CN(Cc1csc(-c2cccs2)n1)Cc1cccnc1N	-1.06%
CCc1cnc(C)nc1NCCSc1nnc(C)n1CC	-4.19%
O=C(NCCN1CCCCC1=O)C1CCC(=O)N(C2CCCC2)C1 (configuration not stated)	-10.8%
Cn1c(CN2CCC(OCc3cccnc3)CC2)cc2ccccc21	-2.65%
CCC(C(=O)NC1(C(N)=O)CCCC1)n1cccn1 (configuration not stated)	-9.13%
CCc1ncc(CN2CCOC(Cc3cccc(F)c3)C2)cn1 (configuration not stated)	0.0753%
Cc1nc(CCNC(=O)C(N)c2c(C)n[nH]c2C)sc1C (configuration not stated)	2.08%
CCN(Cc1ccncc1)C1CCCN(C/C=C/c2ccc(F)cc2)C1 (configuration not stated)	6.61%
CCC1CN(C(=O)c2csc3nc(-c4ccc(Cl)cc4)cn23)CCN1 (configuration not stated)	1.6%
CC(C)(O)CCc1cccc(C(=O)NCc2nccs2)c1	-50.7%
O=c1c2cccc(Cl)c2ncn1C1CCNC1 (configuration not stated)	-41.2%
CN(C)c1nc2c(c(N(C)C)n1)CCN(C(=O)CN1CCC(O)CC1)C2	5.31%
Cc1n[nH]c(CN2CCN(CC3CC3)[C@@H]3CS(=O)(=O)C[C@@H]32)n1	-15.8%
CSCCC1c2nc[nH]c2CCN1Cc1cncn1C (configuration not stated)	13.3%
CC1CCCN(c2ccc(C(N)=O)cc2NC(=O)CC2=CCNCC2)C1 (configuration not stated)	-46.3%
CCn1c(CC2CCN(C(=O)C3CCOC3)CC2)nn(C)c1=O (configuration not stated)	-18%
COCCc1noc(CN2C(=O)OC[C@@H]2C(C)C)n1	-8.93%
CCN(C)CC(=O)N1CCCC(c2nnc(CN3CCOCC3)n2C)C1 (configuration not stated)	-8.28%
Cc1noc(-c2ccnc(Oc3ccccc3CN3CCCCC3)c2)n1	-1.76%
CC(CN1CCC(c2ccccc2)CC1)n1cnc2ccccc21 (configuration not stated)	15.5%

Structure (SMILES)	cytotoxicity at 10 µM
CCc1[nH]c2c(CNc3cnccn3)cc(F)cc2c1C	-2.61%
Cc1ccc(CN2CCN(c3cncc(N(C)C)n3)CC2=O)cc1C	-2.53%
COCCCN1CCC(C(=O)c2cc(F)ccc2F)CC1	-10.9%
O=C(N1CCCCC1)N1CCN(CC(O)c2ccccc2)CC1 (configuration not stated)	-7.45%
Cc1ccoc1C(=O)NC1CCN(Cc2cccc3ccccc23)CC1	0.561%
CCn1cnnc1CNC(=O)c1cc(Cl)ccc1F	-7.75%
Cc1nc(C)n(C2CCCN(C(=O)c3cccc4cn[nH]c34)C2)n1 (configuration not stated)	-8.86%
CCNC(=O)CCc1c(C)nc2cc(O)nn2c1C	-12.6%
CCCC1CCCN(Cc2csc(-c3cnn(C)c3)n2)CC1 (configuration not stated)	-1.47%
NC(=O)CC1CCN(C(=O)NCc2ccccc2-n2cccn2)CC1	2.19%
COC(=O)c1cccn1C1CCN(Cc2ccccc2)CC1	-12%
Cc1cc(C(=O)N2CCc3nc(N4CCOCC4)nc(C)c3C2)c(C)o1	-110%
CC(=O)N1[C@H](Cn2cncn2)C[C@@H]2CN(Cc3ccncc3)CC[C@@H]21	2.24%
CCS(=O)(=O)N1CCCC2(COCCN(c3ccccn3)C2)C1 (configuration not stated)	-1.02%
Cc1cnc(N2C[C@H]3CCCC(N(C)Cc4ccccn4)[C@H]3C2)nc1 (some centres not stated)	-104%
COc1ccccc1CNC(Cc1cccs1)c1nc(C)c(C)s1 (configuration not stated)	3.89%
Fc1ccc(CN2CC[C@H]3O[C@@H](COCC4CCOCC4)CC[C@H]32)cc1	7.64%
COC[C@@]12CCO[C@@H]1CCN(Cc1ccc(C)s1)C2	-91.9%
c1cc(CO[C@@H]2CC[C@H]3[C@H]2OCCN3Cc2ccoc2)ccn1	10.8%
